Where “and” joins values, the source holds several entries; their conditions need not be identical. Identical values can stand only once.
Columns and labels:
[1] = molecular target: T1, recombinant human Wip1 (1–420) (Homo sapiens, UniProt O15297); assay: Wip1 phosphatase activity inhibition assay; type: biochemical; conditions: for Hill coefficient [n]: variable slope logistic fit of Wip1 inhibition curve
T1 sequence (O15297 1-420): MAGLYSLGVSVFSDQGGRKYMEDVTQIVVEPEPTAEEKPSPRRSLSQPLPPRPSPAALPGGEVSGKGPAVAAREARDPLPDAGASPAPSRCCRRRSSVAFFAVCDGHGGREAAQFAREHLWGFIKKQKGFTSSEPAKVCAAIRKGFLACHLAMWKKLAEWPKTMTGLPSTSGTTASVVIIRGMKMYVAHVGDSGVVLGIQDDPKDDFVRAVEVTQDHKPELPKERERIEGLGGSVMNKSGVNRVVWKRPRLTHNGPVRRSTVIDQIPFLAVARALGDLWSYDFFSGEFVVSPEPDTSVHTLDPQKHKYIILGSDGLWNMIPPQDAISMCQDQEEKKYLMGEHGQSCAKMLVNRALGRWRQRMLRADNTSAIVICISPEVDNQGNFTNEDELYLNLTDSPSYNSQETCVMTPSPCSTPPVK

[2] = molecular target: T2, PPM1A (also called PP2Cα) (Homo sapiens, UniProt P35813); assay: PPM1A phosphatase specificity assay; type: biochemical; conditions: up to 100 μM; 8 nM PPM1A, 100 μM human p38α (175–185, 180pT) phosphopeptide
T2 sequence (P35813 1-382): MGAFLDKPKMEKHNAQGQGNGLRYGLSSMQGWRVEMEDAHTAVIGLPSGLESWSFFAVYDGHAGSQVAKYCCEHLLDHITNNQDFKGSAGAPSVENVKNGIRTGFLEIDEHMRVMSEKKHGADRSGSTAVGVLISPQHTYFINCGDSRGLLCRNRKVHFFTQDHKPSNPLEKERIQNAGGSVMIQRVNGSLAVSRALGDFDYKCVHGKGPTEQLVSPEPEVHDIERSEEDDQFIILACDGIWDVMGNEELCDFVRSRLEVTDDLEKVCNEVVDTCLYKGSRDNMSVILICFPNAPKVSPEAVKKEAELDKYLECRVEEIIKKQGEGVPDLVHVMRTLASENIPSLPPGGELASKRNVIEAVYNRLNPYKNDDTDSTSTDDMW
How it was run: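 Test compound or DMSO is mixed with the phosphopeptide substrate before PPM1A is added. Buffer: 50 mM Tris·HCl pH 7.5, 0.1 mM EGTA, 1 mM DTT, 1 mM CHAPS, 0.1 mg/mL BSA, 30 mM MgCl2. Incubation runs 7 min at 30 °C. Biomol Green stops the reaction, then colour develops 20 min at room temperature. Released phosphate is read at 620 nm against a phosphate standard curve.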

Compound | fold improvement in Wip1 inhibition ([1]; compared with 22g) [fold] | Hill coefficient [n] [1] | inhibitory activity against PPM1A [2]
O=C(Nc1cccc(Cl)c1)c1cccc(CNc2ccc(C(=O)Nc3cccc(OP(=O)(O)O)c3)cc2CC2CCCCC2)c1 [Compound 40b, 3-(4-((3-((3-chlorophenyl)carbamoyl)benzyl)amino)-3-(cyclohexylmethyl)benzamido)phenyl dihydrogen phosphate] | 7 | 1.4 ± 0.1 | no inhibitory activity
O=C(Nc1cccc(Cl)c1)c1cccc(C(=O)Nc2ccc(C(=O)Nc3cccc(OP(=O)(O)O)c3)cc2CC2CCCCC2)c1 [Compound 48a, 3-(4-(3-((3-chlorophenyl)carbamoyl)benzamido)-3-(cyclohexylmethyl)benzamido)phenyl dihydrogen phosphate] |  | 5 and 5.1 ± 0.3 | no inhibitory activity
O=C(Nc1cccc(OP(=O)(O)O)c1)c1ccc(NC(=O)c2cccc(CNc3cccc(Cl)c3)c2)c(CC2CCCCC2)c1 [Compound 48b, 3-(4-(3-(((3-chlorophenyl)amino)methyl)benzamido)-3-(cyclohexylmethyl)benzamido)phenyl dihydrogen phosphate] |  | 2.3 ± 0.2 | no inhibitory activity
